Test results from ChEMBL document CHEMBL1255182, “Methylantcinate A induces tumor specific growth inhibition in oral cancer cells via Bax-mediated mitochondrial apoptotic pathway” (Bioorg Med Chem Lett, 2010).

Tests used:
OECM1 [1] = experiment: Induction of apoptosis in human OECM1 cells assessed as PARP cleavage after 6 hrs by Western blotting; type: functional, cell-based
Method in brief: (§1)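 OEC-M1 cells exposed to 10, 25 or 50 µM or DMSO for 6 h. Equal amounts of total lysate immunoblotted for Bcl-2, Bcl-xL, Bax and PARP (116-kDa full-length, 85-kDa cleaved), with β-actin as loading control. Bands quantified as fold of vehicle control after β-actin normalization.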

OECM1 [2] = experiment: Induction of apoptosis in human OECM1 cells assessed as caspase 3 activity at 50 uM by flow cytometry; type: functional, cell-based; conditions: TDE = time-dependent effect
Method in brief: (§2)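 OC-2 or OEC-M1 OSCC cells exposed to 50 µM for 3 h, 6 h and 9 h to follow caspase-3 activity over time. Activity read by flow cytometry with a specific peptide substrate.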

[3] = Induction of apoptosis in human OECM1 cells assessed as early apoptotic cells at 25 uM after 3 hrs by Annexin V-FITC and propidium iodide staining (reference value: 0.69%); type: functional
[4] = Cytotoxicity against human gingival fibroblast at up to 50 uM after 24 hrs by MTT assay
Method in brief: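 Normal human gingival fibroblasts exposed to a range of concentrations for 24 h, with 50 the highest tested. DMSO vehicle control. Viability read by MTT formazan absorbance and compared with control for statistical significance.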

[5] = Induction of apoptosis in human OC2 cells assessed as late apoptotic cells at 50 uM after 3 hrs by Annexin V-FITC and propidium iodide staining (reference value: 1.92%); type: functional
[6] = Induction of apoptosis in human OECM1 cells assessed as caspase 3 activity at 25 uM after 3 hrs by flow cytometry (reference value: 52.34%); type: functional
[7] = Induction of apoptosis in human OC2 cells assessed as early apoptotic cells at 25 uM after 3 hrs by Annexin V-FITC and propidium iodide staining (reference value: 0.67%); type: functional
OC2 [8] = experiment: Induction of apoptosis in human OC2 cells assessed as caspase 3 activity at 50 uM by flow cytometry; type: functional, cell-based; conditions: TDE = time-dependent effect; method in brief: as §2
[9] = Induction of apoptosis in human OC2 cells assessed as cytoplasmic histone-associated DNA fragmentation at 50 uM after 4 hrs by TUNEL assay (reference value: 28.6%); type: functional
Method in brief: (§3)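 After 4 h exposure to 25 or 50 µM or DMSO vehicle, OC-2 and OEC-M1 oral cancer cells were scored for DNA fragmentation by TUNEL labeling with flow cytometry, as % of cells. Mean ± SD of three determinations.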

[10] = Induction of apoptosis in human OECM1 cells assessed as late apoptotic cells at 50 uM after 3 hrs by Annexin V-FITC and propidium iodide staining (reference value: 5.18%); type: functional
[11] = Induction of apoptosis in human OECM1 cells assessed as late apoptotic cells at 25 uM after 3 hrs by Annexin V-FITC and propidium iodide staining (reference value: 5.18%); type: functional
OECM1 [12] = experiment: (§4) Cytotoxicity against human OECM1 cells after 24 hrs by MTT assay; type: functional, cell-based
Method in brief: (§5)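 Human oral squamous carcinoma lines, from primary tumours of adult male Taiwanese betel quid chewers, exposed to a range of concentrations for 24 h. DMSO control. Viable cells read by MTT reduction to formazan (absorbance). IC50 is the concentration giving a 50% fall in absorbance relative to control.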

[13] = as §4; type: functional, cell-based; conditions: OECM1, 24 h; method in brief: as §5
[14] = Induction of apoptosis in human OC2 cells assessed as late apoptotic cells at 25 uM after 3 hrs by Annexin V-FITC and propidium iodide staining (reference value: 1.92%); type: functional
OECM1 [15] = experiment: Induction of apoptosis in human OECM1 cells assessed as increase of Bax protein expression after 6 hrs by Western blotting; type: functional, cell-based; method in brief: as §1
[16] = Induction of apoptosis in human OECM1 cells assessed as caspase 3 activity at 50 uM after 3 hrs by flow cytometry (reference value: 52.34%); type: functional
[17] = Induction of apoptosis in human OC2 cells assessed as caspase 3 activity at 25 uM after 3 hrs by flow cytometry (reference value: 48.99%); type: functional
OC2 [18] = experiment: (§6) Cytotoxicity against human OC2 cells after 24 hrs by MTT assay; type: functional, cell-based; method in brief: as §5
[19] = as §6; type: functional, cell-based; conditions: OC2, 24 h; method in brief: as §5
[20] = Induction of apoptosis in human OC2 cells assessed as cytoplasmic histone-associated DNA fragmentation at 25 uM after 4 hrs by TUNEL assay (reference value: 28.6%); type: functional; method in brief: as §3
[21] = Induction of apoptosis in human OC2 cells assessed as caspase 3 activity at 50 uM after 3 hrs by flow cytometry (reference value: 48.99%); type: functional
[22] = Induction of apoptosis in human OC2 cells assessed as early apoptotic cells at 50 uM after 3 hrs by Annexin V-FITC and propidium iodide staining (reference value: 0.67%); type: functional
OECM1 [23] = experiment: Induction of apoptosis in human OECM1 cells assessed as decrease of Bcl-xL protein expression after 6 hrs by Western blotting; type: functional, cell-based; method in brief: as §1
[24] = Induction of apoptosis in human OECM1 cells assessed as cytoplasmic histone-associated DNA fragmentation at 50 uM after 4 hrs by TUNEL assay (reference value: 8.15%); type: functional; method in brief: as §3
[25] = Induction of apoptosis in human OECM1 cells assessed as cytoplasmic histone-associated DNA fragmentation at 25 uM after 4 hrs by TUNEL assay (reference value: 8.15%); type: functional; method in brief: as §3
[26] = Induction of apoptosis in human OECM1 cells assessed as early apoptotic cells at 50 uM after 3 hrs by Annexin V-FITC and propidium iodide staining (reference value: 0.69%); type: functional
OECM1 [27] = experiment: Induction of apoptosis in human OECM1 cells assessed as decrease of Bcl-2 protein expression after 6 hrs by Western blotting; type: functional, cell-based; method in brief: as §1

C=C(CC[C@@H](C)[C@H]1CC[C@H]2C3=C(C(=O)C[C@]12C)[C@@]1(C)CCC(=O)[C@@H](C)[C@@H]1CC3)C(C)C(=O)OC (some centres not stated) [METHYLANTCINATE A]
Activity (OECM1 [1]): Dose-dependent effect | Activity (OECM1 [2]): tde | Activity [3]: 59.73% | Activity [4]: Non-toxic | Activity [5]: 14.3% | Activity [6]: 66.86% | Activity [7]: 15.35% | Activity (OC2 [8]): tde | Activity [9]: 52.55% | Activity [10]: 27.71% | Activity [11]: 23.63% | Activity (OECM1 [12]): Dose-dependent effect | IC50 [13]: 24.5 µM | Activity [14]: 13.2% | Activity (OECM1 [15]): Dose-dependent effect | Activity [16]: 87.07% | Activity [17]: 59.19% | Activity (OC2 [18]): Dose-dependent effect | IC50 [19]: 37.4 µM | Activity [20]: 41.07% | Activity [21]: 69.06% | Activity [22]: 9.09% | Activity (OECM1 [23]): Dose-dependent effect | Activity [24]: 57.8% | Activity [25]: 56.5% | Activity [26]: 62.33% | Activity (OECM1 [27]): Dose-dependent effect
